Measurements as given in ChEMBL document CHEMBL1128597, “Picornavirus inhibitors: trifluoromethyl substitution provides a global protective effect against hepatic metabolism” (J Med Chem, 1995).

Tests used:
[1] = t1/2 in monkey liver microsomes; format: ADME, Microsome; settings: simiiformes
[2] = Tested for pharmacokinetic parameter in fasted Beagle dogs (Half-life) iv administration.; format: ADME, organism-based, Canis lupus familiaris; settings: dog, in vivo
Outline: (§1)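 Single intravenous bolus of 10 mg/kg given to fasted beagle dogs. Plasma was extracted with hexane and assayed by GC with electron-capture detection or by reverse-phase HPLC, depending on the analyte. Concentrations below the minimum quantifiable level were ignored when computing means. Half-life and CL were derived from plasma profiles by model-independent methods, and AUC by the trapezoidal rule.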

[3] = Tested for pharmacokinetic parameter in fasted Beagle dogs (Area Under Curve value) iv administration.; format: ADME, organism-based, Canis lupus familiaris; settings: dog, in vivo; outline: as §1
[4] = Tested for pharmacokinetic parameter in fasted Beagle dogs (Clearance value of the compound) iv administration.; format: ADME, organism-based, Canis lupus familiaris; settings: dog, in vivo; outline: as §1

SMILES | half-life [1] | further results
Cc1cc(-c2noc(C3CC3)n2)cc(C)c1OCCCc1cc(OCCO)no1 | > 2.5 h | 
Cc1cc(CCCCCOc2c(Cl)cc(C3=NCCO3)cc2Cl)on1 [WIN-54954] |  | half-life [2]: 7 h; AUC [3]: 4910 ng·h/mL; clearance [4]: 31.8 mL/min/kg
Cc1cc(CCCOc2c(C)cc(-c3noc(CF)n3)cc2C)on1 | 0.233 h | 
Cc1ccc(CCCOc2c(C)cc(-c3noc(C(F)(F)F)n3)cc2C)cn1 | 1.97 h | 
Cc1cc(-c2noc(C(F)(F)F)n2)cc(C)c1OCCCc1cc(CO)no1 | > 2.5 h | 
COCc1cc(CCCOc2c(C)cc(-c3noc(C)n3)cc2C)on1 | 0.5 h | 
COc1nc(-c2cc(C)c(OCCCc3cc(C)no3)c(C)c2)no1 | 0.55 h | 
Cc1cc(CCCOc2c(C)cc(-c3noc(C4CC4)n3)cc2C)on1 | 2.23 h | 
CC(=O)c1ccc(CCCOc2c(C)cc(-c3noc(C)n3)cc2C)o1 | 0.617 h | 
Cc1cc(-c2noc(C(F)(F)F)n2)cc(C)c1OCCCc1cccc(F)n1 | > 2.5 h | 
Cc1nc(-c2cc(C)c(OCCCc3cccc(F)n3)c(C)c2)no1 | 0.283 h | 
CCc1cc(CCCOc2c(C)cc(-c3noc(C)n3)cc2C)on1 | 0.183 h | 
Cc1cc(CCCOc2c(C)cc(-c3noc(C)n3)cc2C)on1 | 0.45 h | 
Cc1cc(CCCOc2c(C)cc(-c3noc(CC(F)(F)F)n3)cc2C)on1 | 0.533 h | 

More lines, main results first:

half-life [1] | SMILES | further results
1.42 h | Cc1cc(CCCOc2c(C)cc(-c3noc(C(F)F)n3)cc2C)on1 | 
> 2.5 h | Cc1cc(-c2noc(C3CC3)n2)cc(C)c1OCCCc1cc(C2CC2)no1 | 
1.58 h | COCc1cc(CCCOc2c(C)cc(-c3noc(C(F)(F)F)n3)cc2C)on1 | 
> 2.5 h | CCc1cc(CCCOc2c(C)cc(-c3noc(C(F)(F)F)n3)cc2C)on1 | 
0.55 h | Cc1nc(-c2cc(C)c(OCCCc3cc(C(F)(F)F)no3)c(C)c2)no1 | 
2.3 h | Cc1cc(CCCOc2c(C)cc(-c3noc(C(N)=O)n3)cc2C)on1 | 
> 2.5 h | CCOCc1cc(CCCOc2c(C)cc(-c3noc(C(F)(F)F)n3)cc2C)on1 | 
> 2.5 h | COCc1cc(CCCOc2c(C)cc(-c3noc(C4CC4)n3)cc2C)on1 | 
> 2.5 h | CCOc1cc(CCCOc2c(C)cc(-c3noc(C4CC4)n3)cc2C)on1 | 
1.1 h | Cc1cc(CCCOc2c(C)cc(-c3noc(C(C)(F)F)n3)cc2C)on1 | 
0.183 h | Cc1cc(CCCOc2c(C)cc(-c3noc(C(Cl)(Cl)Cl)n3)cc2C)on1 | 
0.283 h | Cc1cc(CCCOc2c(C)cc(-c3noc(C#N)n3)cc2C)on1 | 
> 2.5 h | Cc1cc(-c2noc(C3CC3)n2)cc(C)c1OCCCc1cc(CO)no1 | 
1.05 h | CC(=O)c1ccc(CCCOc2c(C)cc(-c3noc(C(F)(F)F)n3)cc2C)o1 | 
1.37 h | Cc1ccc(CCCOc2c(C)cc(-c3noc(C)n3)cc2C)cn1 | 
0.9 h | CCc1cc(CCCOc2c(C)cc(-c3noc(C4CC4)n3)cc2C)on1 | 
> 2.5 h | Cc1cc(CCCOc2c(C)cc(-c3noc(C(F)(F)F)n3)cc2C)on1 [PLECONARIL] | half-life [2]: 27 h; AUC [3]: 11800 ng·h/mL; clearance [4]: 12.8 mL/min/kg
> 2.5 h | CCOc1nc(-c2cc(C)c(OCCCc3cc(C)no3)c(C)c2)no1 | 
> 2.5 h | Cc1cc(-c2noc(C(F)(F)F)n2)cc(C)c1OCCCc1cc(CS(C)(=O)=O)no1 | 
> 2.5 h | Cc1cc(-c2noc(C(F)(F)F)n2)cc(C)c1OCCCc1cc(C[S+](C)[O-])no1 (centres undefined) | 
